A short description of this test: Cytotoxicity against human HepG2 cells assessed as reduction in cell viability measured after 48 hrs by MTT assay. Type of test: functional, cell-based. The settings on record: HepG2, 48 h. The procedure, abridged:
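HepG2 cells grown in DMEM with 10% FBS, penicillin/streptomycin, 5% CO2, 37 °C; seeded at 5 × 10^4 cells/mL, attached 12 h. Compounds in DMSO at 1, 5, 10, 25 μM for 48 h; docetaxel positive control. MTT added for 4 h, formazan dissolved in DMSO, absorbance 550 nm. Viability relative to control wells; IC50 with 95% CI by log-concentration regression; three independent replicates.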
With `C=C(C)[C@@H]1CC[C@]2(C(=O)O)CC[C@]3(C)[C@H](CC[C@@H]4[C@@]5(C)C[C@@H](OC(=O)/C=C/c6ccc(O)cc6)[C@H](O)C(C)(C)[C@@H]5CC[C@]43C)[C@@H]12`, the IC50 worked out at 2 µM.

On to `C=C(C)[C@@H]1CC[C@]2(C(=O)O)CC[C@]3(C)[C@H](CC[C@@H]4[C@@]5(C)[C@@H](C(=O)OC)[C@H](OC(=O)c6ccc(O)c(OC)c6)C(C)(C)[C@@H]5CC[C@]43C)[C@@H]12`, for which the IC50 stood at 1.9 µM.

On to `C=C(C)[C@@H]1CC[C@]2(C(=O)O)CC[C@]3(C)[C@H](CC[C@@H]4[C@@]5(C)[C@@H](C(=O)O)[C@H](OC(=O)c6ccc(O)c(OC)c6)C(C)(C)[C@@H]5CC[C@]43C)[C@@H]12`, for which the IC50 was above 10 µM.

With `C=C(C)[C@@H]1CC[C@]2(C(=O)O)CC[C@]3(C)[C@H](CC[C@@H]4[C@@]5(C)C[C@@H](OC(=O)c6ccc(O)cc6)[C@H](O)C(C)(C)[C@@H]5CC[C@]43C)[C@@H]12`, the concentration for half-maximal inhibition (IC50) is 2.9 µM.

`C=C(C)[C@@H]1CC[C@]2(C(=O)O)CC[C@]3(C)[C@H](CC[C@@H]4[C@@]5(C)C[C@@H](OC(=O)/C=C\c6ccc(O)cc6)[C@H](O)C(C)(C)[C@@H]5CC[C@]43C)[C@@H]12`: the IC50 turned out to be 2.1 µM.

For `C=C(C)[C@@H]1CC[C@]2(C(=O)O)CC[C@]3(C)[C@H](CC[C@@H]4[C@@]5(C)[C@@H](C(=O)OC)[C@H](OC(=O)c6ccc(O)c(O)c6)C(C)(C)[C@@H]5CC[C@]43C)[C@@H]12`, the IC50 worked out at 2.8 µM.

As to `C=C(C)[C@@H]1CC[C@]2(C(=O)O)CC[C@]3(C)[C@H](CC[C@@H]4[C@@]5(C)[C@H](C(=O)O)[C@H](OC(=O)c6ccc(O)c(OC)c6)C(C)(C)[C@@H]5CC[C@]43C)[C@@H]12`, the IC50 was 3.9 µM.

Take `C=C(C)[C@@H]1CC[C@]2(C(=O)O)CC[C@]3(C)[C@H](CC[C@@H]4[C@@]5(C)[C@H](C(=O)O)[C@H](OC(=O)c6ccc(O)cc6)C(C)(C)[C@@H]5CC[C@]43C)[C@@H]12`: the concentration for half-maximal inhibition (IC50) was above 10 µM.

For the molecule `C=C(C)[C@@H]1CC[C@]2(C(=O)O)CC[C@]3(C)[C@H](CC[C@@H]4[C@@]5(C)C[C@@H](OC(=O)c6ccccc6)[C@H](O)C(C)(C)[C@@H]5CC[C@]43C)[C@@H]12`, the IC50 is above 10 µM.

With `C=C(C)[C@@H]1CC=C2CC[C@]3(C(=O)O)[C@H](CC[C@@H]4[C@@]5(C)C=C[C@](C)(CO)[C@@H]5CC[C@]43C)[C@H]21`, the concentration for half-maximal inhibition (IC50) was 4.9 µM.

Consider `C=C(C)[C@@H]1CC[C@]2(C(=O)O)CC[C@]3(C)[C@H](CC[C@@H]4[C@@]5(C)[C@H](C(=O)OC)[C@H](O)C(C)(C)[C@@H]5CC[C@]43C)[C@@H]12`, for which the IC50 is above 10 µM.

Regarding `C=C(C)[C@@H]1CC[C@]2(C(=O)O)CC[C@]3(C)[C@H](CC[C@@H]4[C@@]5(C)[C@@H](C(=O)O)[C@H](O)[C@](C)(CO)[C@@H]5CC[C@]43C)[C@@H]12`, the IC50 was above 10 µM.

For `C=C(C)[C@@H]1CC[C@]2(C(=O)O)CC[C@]3(C(=O)O)[C@H](CC[C@@H]4[C@@]5(C)[C@@H](C(=O)OC)CC(C)(C)[C@@H]5CC[C@]43C)[C@@H]12`, the IC50 is above 10 µM.

As for `C=C(C)[C@@]12CC[C@@]3(CC[C@]4(C(=O)O)[C@H](CC[C@@H]5[C@@]6(C)[C@@H](C(=O)O)CC(C)(C)[C@@H]6CC[C@]54C)[C@H]31)C(=O)O2`, the IC50 is above 10 µM.

For `C=C(C)[C@@H]1CC[C@]2(C(=O)O)CC[C@]3(C)[C@H](CC[C@@H]4[C@@]5(C)[C@@H](C(=O)O)[C@H](OC(=O)c6ccc(O)cc6)C(C)(C)[C@@H]5CC[C@]43C)[C@@H]12`, the IC50 is above 10 µM.

As to `C=C(C)[C@@H]1CC[C@]2(C(=O)O)CC[C@]3(C)[C@H](CC[C@@H]4[C@@]5(C)[C@@H](C(=O)O)[C@H](OC(=O)c6ccc(O)c(O)c6)C(C)(C)[C@@H]5CC[C@]43C)[C@@H]12`, the IC50 was above 10 µM.

As for `C=C(C)[C@@H]1CC[C@]2(C(=O)O)CC[C@]3(C)[C@H](CC[C@@H]4[C@@]5(C)C(C=O)=CC(C)(C)[C@@H]5CC[C@]43C)[C@@H]12`, the IC50 was 2 µM.

As to `C=C(C)[C@@H]1CC[C@]2(C(=O)O)CC[C@]3(C(=O)O)[C@H](CC[C@@H]4[C@@]5(C)[C@@H](C(=O)OC)[C@H](O)C(C)(C)[C@@H]5CC[C@]43C)[C@@H]12`, the IC50 was above 10 µM.

As to `C=C(C)[C@@H]1CC[C@]2(C(=O)O)CC[C@]3(C)[C@H](CC[C@@H]4[C@@]5(C)C[C@@H](OC(=O)c6ccc(O)c(O)c6)[C@H](O)C(C)(C)[C@@H]5CC[C@]43C)[C@@H]12`, the IC50 is above 10 µM.

As for `C=C(C)[C@@H]1CC[C@]2(C(=O)O)CC[C@]3(C(=O)O)[C@H](CC[C@@H]4[C@@]5(C)[C@@H](C(=O)O)CC(C)(C)[C@@H]5CC[C@]43C)[C@@H]12`, the half-maximal inhibitory concentration (IC50) was above 10 µM.

Turning to `C=C(C)[C@@H]1CC[C@]2(C(=O)O)CC[C@]3(C)[C@H](CC[C@@H]4[C@@]5(C)C[C@@H](O)[C@H](O)C(C)(C)[C@@H]5CC[C@]43C)[C@@H]12` [ALPHITOLIC ACID], the concentration for half-maximal inhibition (IC50) is above 10 µM.

In the case of `C=C(C)[C@@H]1CC[C@]2(C(=O)O)CC[C@]3(C)[C@H](CC[C@@H]4[C@@]5(C)CC[C@H](O)C(C)(C)[C@@H]5CC[C@]43C)[C@@H]12` [BETULINIC ACID], the IC50 was found to be 5.9 µM.

For `C=C(C)[C@@H]1CC[C@]2(C(=O)O)CC[C@]3(C)[C@H](CC[C@@H]4[C@@]5(C)[C@@H](C(=O)O)[C@H](O)C(C)(C)[C@@H]5CC[C@]43C)[C@@H]12` [CEANOTHIC ACID], the IC50 is above 10 µM.

Consider `CC(=O)O[C@@]12CO[C@@H]1C[C@H](O)[C@@]1(C)C(=O)[C@H](O)C3=C(C)[C@@H](OC(=O)[C@H](O)[C@@H](NC(=O)OC(C)(C)C)c4ccccc4)C[C@@](O)([C@@H](OC(=O)c4ccccc4)[C@H]21)C3(C)C` [DOCETAXEL ANHYDROUS], for which the IC50 was 8.3 µM.

Turning to `C=C(C)[C@@H]1CC[C@]2(C(=O)O)CC[C@]3(C)[C@H](CC[C@@H]4[C@@]5(C)[C@H](C(=O)O)[C@H](O)C(C)(C)[C@@H]5CC[C@]43C)[C@@H]12` [EPICEANOTHIC ACID], the IC50 was above 10 µM.
